Compounds with a hit are over-represented: about 4.6% of the library has one in this group of screens.
M18AAP inhibitor – blocks P. falciparum M18 aspartyl aminopeptidase; AID 1822; recombinant PfM18AAP, H-Glu-NHMec fluorogenic cleavage; inhibition, % at 7.35 µM; hit rate 1.2% among 290,000;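 active = inhibition above the campaign mean inhibition over all tested compounds plus 3 SD, cut at about 28% in these data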
FAS-TE inh – FAS thioesterase (human) inhibition; P49327; recombinant FAS-TE, OMFH fluorogenic substrate, fluorescence endpoint; inhibition, % at 15 µM; hit rate 0.67% among 360,000; AID 602261;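 active = compounds whose normalised, plate-corrected inhibition of enzyme fluorescence in the single-dose primary screen is 50% or more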
Rtt109 HAT inh – C. albicans Rtt109 histone acetyltransferase inhibition; Q5AAJ8; purified Rtt109/Vps75, ThioGlo CoA-SH fluorescence, 4 h; inhibition, % at 34.9 µM; hit rate 0.16% among 330,000; AID 540336;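 active = inhibition of at least 50% in every replicate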
Target sequence (Q5AAJ8 whole entry, looked up): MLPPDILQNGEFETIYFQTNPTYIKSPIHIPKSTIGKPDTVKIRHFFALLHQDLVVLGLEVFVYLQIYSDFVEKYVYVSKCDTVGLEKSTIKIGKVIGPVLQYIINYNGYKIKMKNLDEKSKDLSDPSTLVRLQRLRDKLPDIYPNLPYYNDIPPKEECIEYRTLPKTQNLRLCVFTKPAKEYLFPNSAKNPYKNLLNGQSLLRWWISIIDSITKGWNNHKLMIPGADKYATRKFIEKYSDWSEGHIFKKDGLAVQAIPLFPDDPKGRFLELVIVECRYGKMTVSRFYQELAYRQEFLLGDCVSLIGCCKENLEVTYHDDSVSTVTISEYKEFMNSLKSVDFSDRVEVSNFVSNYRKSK
HDAC3 inhib – human HDAC3 inhibition. O15379. recombinant HDAC3, fluorogenic peptide/trypsin coupled, fluorescence. inhibition, % at 8.3 µM. hit rate 0.15% among 320,000. AID 2718; in the data active = inhibition above about 26%, passing the limit was not always enough
ALR inh – blocks human ALR sulfhydryl oxidase activity; purified ALR, DTT oxidation, H2O2 HRP-luminol luminescence; P55789; inhibition, % (concentration not given with the values); hit rate 3.8% among 290,000;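 active = mean replicate inhibition above about 79%, with every replicate also reaching it, limit read from the data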
Target sequence (P55789 whole entry, looked up): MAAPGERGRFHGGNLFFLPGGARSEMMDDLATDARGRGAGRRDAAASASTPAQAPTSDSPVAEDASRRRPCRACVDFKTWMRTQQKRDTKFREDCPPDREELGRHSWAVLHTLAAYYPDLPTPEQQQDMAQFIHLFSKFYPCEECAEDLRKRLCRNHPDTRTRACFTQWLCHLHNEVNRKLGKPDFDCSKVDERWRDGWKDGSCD
UCH37 inh – blocks the human deubiquitinase UCH37 | AID 588478 | purified proteasome/UCH37, Ub-AMC cleavage fluorescence | hit rate 0.33% among 330,000 | Q9Y5K5 | inhibition, % (test concentration not listed);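 active = mean inhibition over replicate wells above about 20%, limit read from the data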
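System: Proteasome-associated human UCH37 deubiquitinase; Input: 0.15 nM proteasome in added enzyme buffer; Also added: Ub-AMC substrate from 1 µM stock; Incubation: 30 min compound-proteasome preincubation then 25 min substrate reaction, room temperature; Detection: fluorescence, ex 355 nm, em 460 nm; Read-out: % inhibition of Ub-AMC cleavage fluorescence; Benchmarks: no-proteasome and no-compound wells.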
Each line names hits and unclear results; the compound was inactive in the other large screens.

O=C(c1cccc([N+](=O)[O-])c1)N1CCN(c2ccccn2)CC1	none
COP(=O)(OC)C(Nc1ccc(C)cc1)c1ccc([N+](=O)[O-])cc1 (stereo unspecified)	ALR inh 83.2
COc1ccc(-n2c(Cc3ccccc3)nnc2SCc2ccc([N+](=O)[O-])cc2)cc1	none (no result: Rtt109 HAT inh)
CCc1ccc(-c2nc(CS(=O)CC(=O)O)c(C)o2)cc1 (stereo unspecified)	ALR inh 99.3
CC1CC(Nc2ccccc2)c2ccccc2N1C(=O)c1ccco1 (stereo unspecified)	ALR inh 98.7 (no result: Rtt109 HAT inh)
CC(=NNC(=O)CCC(=O)O)c1c(-c2ccccc2)c2cc(Br)ccc2[nH]c1=O	none (no result: M18AAP inhibitor, FAS-TE inh, Rtt109 HAT inh, HDAC3 inhib, ALR inh)
Cc1ccc(N(C(=O)c2ccc(Br)o2)C2C=CS(=O)(=O)C2)cc1 (stereo unspecified)	ALR inh 77
CCOC(=O)C1=C(C)NC(=O)C1CC(=O)Nc1ccccc1 (stereo unspecified)	ALR inh 96 (no result: FAS-TE inh, Rtt109 HAT inh, UCH37 inh)
C=CCOc1ccc2c(c1)C(=NO)c1cc(OCC=C)ccc1-2	none
COc1ccc(OC)c(S(=O)(=O)N2CCCCCC2)c1	none
CC12CN3CC(C)(CN(C1)C3c1ccc(Br)cc1O)C2 (stereo unspecified)	ALR inh 99
S=c1nccc(-c2cccs2)[nH]1	M18AAP inhibitor 29, ALR inh 99
COc1cc(/C=N/Nc2nc(N3CCCC3)nc(N3CCCC3)n2)ccc1O	HDAC3 inhib 37.8, ALR inh 99.4 (no result: UCH37 inh)
Cc1ccc(NC(=O)C2CCCN2C(=O)OCc2ccccc2)c(O)c1 (stereo unspecified)	ALR inh 86
CCCCCCC(=O)N(O)C1CC(=O)N(c2ccc(Br)cc2)C1=O (stereo unspecified)	HDAC3 inhib 80.0
Cc1cc(C(=O)NN=C2CC(=O)c3ccccc32)c(C)n1-c1ccccc1	none (no result: M18AAP inhibitor, FAS-TE inh, Rtt109 HAT inh, HDAC3 inhib, ALR inh)
COc1ccc(CCN2C(=O)C3C4CC(C5C(C(=O)NN=Cc6ccc(Cl)cc6)=NOC45)C3C2=O)cc1OC (stereo unspecified)	none (no result: M18AAP inhibitor, FAS-TE inh, Rtt109 HAT inh, HDAC3 inhib, ALR inh)
Fc1ccccc1C=NN1CCN(Cc2ccccc2Cl)CC1	none (no result: M18AAP inhibitor, FAS-TE inh, Rtt109 HAT inh, HDAC3 inhib, ALR inh)
COc1cc(C(=O)NCC(=O)NN=C(C)c2cccs2)cc(OC)c1OC	none (no result: M18AAP inhibitor, FAS-TE inh, Rtt109 HAT inh, HDAC3 inhib, ALR inh)
O=C(NCc1n[nH]c(=S)n1-c1ccc(Cl)c(Cl)c1)c1ccco1	ALR inh 85.4
CC(=O)Nc1ccc(SC[C@H](CC(C)C)N2CCN(CCc3ccccc3)CCC2=O)cc1	ALR inh 98.8 (no result: M18AAP inhibitor)
COc1ccc(-c2nc(CS(=O)CC(=O)NCCN3CCCCCC3)c(C)o2)cc1OC (stereo unspecified)	ALR inh 100
O=C(NCCC1=CCCCC1)c1ccc([N+](=O)[O-])cc1	none (no result: ALR inh)
O=C(Cn1ncc(Cl)c(Cl)c1=O)NCC1CCCCC1	ALR inh 95.0
CN1CCc2nc(SCC(=O)Nc3cccc(F)c3)c(C#N)c(-c3cccs3)c2C1	none (no result: ALR inh)
COc1ccnc(N2CCN(c3ccccc3)CC2)c1C#N	ALR inh 98.8
O=C(Nc1ccc(F)cc1F)Nc1ccc(F)cc1F	none
COc1ccc(-c2nc(CS(=O)CC(=O)NCCCN3CCOCC3)c(C)o2)cc1OC (stereo unspecified)	ALR inh 99
O=C(Nc1ccccc1)c1nc[nH]c1C(=O)NCCN(CCNC(=O)c1[nH]cnc1C(=O)Nc1ccccc1)CCNC(=O)c1[nH]cnc1C(=O)Nc1ccccc1	none (no result: M18AAP inhibitor)
CCC(=NO)c1ccc(O)c(OC)c1	none (no result: M18AAP inhibitor, FAS-TE inh, Rtt109 HAT inh, HDAC3 inhib, ALR inh)
Clc1ccc(-c2nnc(-c3ccccc3)c(N3CCSCC3)n2)cc1	none
Cc1nn(C(C)(C)C)c(C)c1C=NOC(=O)Nc1ccc(Cl)c(Cl)c1	none (no result: M18AAP inhibitor, FAS-TE inh, Rtt109 HAT inh, HDAC3 inhib, ALR inh)
Cn1c(=O)c2[nH]c(Nc3ccccc3)nc2n(C)c1=O	ALR inh 89.2
Nn1cnnc1NN=Cc1cc([N+](=O)[O-])c(Cl)cc1Cl	none (no result: M18AAP inhibitor, FAS-TE inh, Rtt109 HAT inh, HDAC3 inhib, ALR inh)
COC(=O)/C(C#N)=C/c1c[nH]c2ccccc12	none (no result: UCH37 inh)
CCOC(=O)c1c(C)n(C)c2ccc(OC(=O)c3ccco3)cc12	none
O=C(CSc1nc2ccccc2c(=O)n1-c1ccccc1)N/N=C/C=C/c1ccccc1[N+](=O)[O-]	none (no result: HDAC3 inhib, UCH37 inh)
CC1(C)C2CCC1(C)C(OCC[N+](C)(C)CC(=O)OC1CCCCC1)C2 (stereo unspecified)	Rtt109 HAT inh 57.9
O=[N+]([O-])c1ccc(NC2CCN(Cc3ccccc3)CC2)c([N+](=O)[O-])c1	none
c1ccc2sc(SCc3ccc(-c4nnco4)cc3)nc2c1	none
CCOc1ccc(S(=O)(=O)NCCC(=O)NCCc2ccc(OCC)c(OCC)c2)cc1	none (no result: M18AAP inhibitor)
CS(=O)(=O)c1cccc(C(=O)Nc2cccc(-c3nc4ccccc4[nH]3)c2)c1	ALR inh 99
CC(=O)N(CCC(Cc1ccccc1)c1ccco1)Cc1ccco1 (stereo unspecified)	Rtt109 HAT inh 53
S=c1[nH]nc(COc2ccc(Cl)cc2Cl)n1-c1ccccc1	ALR inh 84
CCN(CC)CCn1c2ccccc2c2n[nH]c(=S)nc21	ALR inh 94
CC(/C=C/c1ccc2c(c1)OCO2)=NNC(=O)COc1ccc(C)cc1	none (no result: M18AAP inhibitor, FAS-TE inh, Rtt109 HAT inh, HDAC3 inhib, ALR inh)
CCOc1ccc(NC(=S)N(CCN2CCOCC2)Cc2ccc3c(c2)CCCN3CC)cc1	none (no result: ALR inh)
